Data published in publication PMC8200842 (The Journal of General Physiology, 2021).
Several values for one entry are separate records, joined by “and”; a condition that tells them apart may be missing. Equal values may be shown once. Read-outs that look alike come from different tables or passages of the source. Marks after values point to notes of the source that are not given here.

Tests used:
Format in all cases: binding
WT MelBSt = WT MelBSt (Salmonella typhimurium, UniProt P30878); experiment: Thermal denaturation by CD spectroscopy; conditions: for 10% unfolding / 50% unfolding (Tm) / 90% unfolding: WT MelBSt 10 µM, component at 50 mM in CD buffer, ellipticity at 210 nm; for denaturation completed faster than in the absence of salt / ΔTm: WT MelBSt; for denaturation completed faster than in the absence of salt: above 60°C, nonspecific salt effect; for ΔTm: difference in Tm compared with apo
Procedure, shortened: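 Samples sat in a 1-mm cuvette. Ellipticity at 210 nm was recorded from 25–80°C at 1°C intervals, ramping 1°C/min, and expressed as percent unfolded. Tm is the half-maximal ellipticity decrease by curve fitting. Data are SEM; unpaired t test, P<0.05.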

D55C MelBSt mutant = D55C MelBSt mutant (Salmonella typhimurium, UniProt P30878, D55C); experiment: Thermal denaturation by CD spectroscopy; conditions: D55C MelBSt 10 µM, component at 50 mM in CD buffer, ellipticity at 210 nm
MelBSt = MelBSt (Salmonella typhimurium, UniProt P30878); conditions: for ΔΔH: from 15°C to 30°C
[1] = MelBSt with 100 mM NaCl (MelBSt/Na^+ binary complex), 15°C
[2] = MelBSt with 100 mM NaCl (MelBSt/Na^+ binary complex), 20°C
[3] = MelBSt with 100 mM NaCl (MelBSt/Na^+ binary complex), 25°C
[4] = MelBSt with 100 mM NaCl (MelBSt/Na^+ binary complex), 30°C
[5] = MelBSt with 100 mM NaCl (MelBSt/Na^+ binary complex), 35°C
[6] = apo MelBSt, range over 15°C, 20°C, 25°C and 30°C
[7] = binding to MelBSt/Na^+ binary complex
[8] = MelBSt with 50 mM melibiose (MelBSt/Mel binary complex), 15°C
[9] = MelBSt with 50 mM melibiose (MelBSt/Mel binary complex), 20°C
[10] = MelBSt with 50 mM melibiose (MelBSt/Mel binary complex), 25°C
[11] = MelBSt with 50 mM melibiose (MelBSt/Mel binary complex), 30°C
[12] = binding to MelBSt/Mel binary complex

In the case of `[K+]` [K^+], the 10% unfolding (WT MelBSt) is reported as 46.06 ± 0.02 °C, the “50% unfolding (Tm)” value (WT MelBSt) is reported as 53.34 ± 0.04 °C and the 90% unfolding (WT MelBSt) is reported as 59.94 ± 0.69 °C. The “denaturation completed faster than in the absence of salt” value (WT MelBSt) was 4–5 °C, the ΔTm (WT MelBSt) was 0.05 ^d (>0.05 ^e) °C and the 10% unfolding (D55C MelBSt mutant) was 46.51 ± 0.71 °C. For the same compound, the “50% unfolding (Tm)” value (D55C MelBSt mutant) was 56.15 ± 0.16 °C and the 90% unfolding (D55C MelBSt mutant) was 65.07 ± 0.06 °C.
With `OC[C@H]1O[C@H](OCC2O[C@@H](O)[C@H](O)[C@@H](O)[C@@H]2O)[C@H](O)[C@@H](O)[C@H]1O` (stereo partly shown) [Mel, melibiose] the 10% unfolding (WT MelBSt) was 45.95 ± 0.47 °C, the “50% unfolding (Tm)” value (WT MelBSt) was 54.07 ± 0.07 °C and the 90% unfolding (WT MelBSt) was 64.24 ± 0.42 °C. For the same compound, the ΔTm (WT MelBSt) was 0.78 (<0.05) °C, the “50% unfolding (Tm)” value (D55C MelBSt mutant) was >80 °C and the “Entropy change (−TΔS)” value (MelBSt; [1]) was -2.3 ± 0.16 kcal/mol. The “Free energy change (ΔG)” value (MelBSt; [1]) was -3.927 ± 0.0072 kcal/mol, the Kd (MelBSt; [1]) was 1050 ± 10 µM and the ΔH (MelBSt; [1]) was -1.54 ± 0.103 kcal/mol. For the same compound, the “Entropy change (−TΔS)” value (MelBSt; [2]) was -1.76 ± 0.237 kcal/mol, the “Free energy change (ΔG)” value (MelBSt; [2]) was -4.085 ± 0.0956 kcal/mol and the Kd (MelBSt; [2]) was 950 ± 130 µM. For the same compound, the ΔH (MelBSt; [2]) was -2.32 ± 0.141 kcal/mol, the “Entropy change (−TΔS)” value (MelBSt; [3]) was -1.14 ± 0.0621 kcal/mol and the “Free energy change (ΔG)” value (MelBSt; [3]) was -3.994 ± 0.0072 kcal/mol. The Kd (MelBSt; [3]) was 1180 ± 10 µM, the ΔH (MelBSt; [3]) was -2.861 ± 0.055 kcal/mol and the “Entropy change (−TΔS)” value (MelBSt; [4]) was -0.712 ± 0.0741 kcal/mol. The “Free energy change (ΔG)” value (MelBSt; [4]) was -3.956 ± 0.017 kcal/mol, the Kd (MelBSt; [4]) was 1410 ± 40 µM and the ΔH (MelBSt; [4]) was -3.243 ± 0.0574 kcal/mol. For the same compound, the “Entropy change (−TΔS)” value (MelBSt; [5]) was -0.261 ± 0.055 kcal/mol, the “Free energy change (ΔG)” value (MelBSt; [5]) was -3.879 ± 0.0478 kcal/mol and the Kd (MelBSt; [5]) was 1780 ± 140 µM. For the same compound, the ΔH (MelBSt; [5]) was -3.623 ± 0.105 kcal/mol, the “Entropy change (−TΔS)” value (MelBSt; apo MelBSt (main buffer), 15°C) was 3.499 ± 1.03 kcal/mol and the “Free energy change (ΔG)” value (MelBSt; apo MelBSt (main buffer), 15°C) was -2.694 ± 0.0645 kcal/mol. It also gave a Kd (MelBSt; apo MelBSt (main buffer), 15°C) of 9150 ± 1060 µM, a ΔH (MelBSt; apo MelBSt (main buffer), 15°C) of -6.193 ± 1.09 kcal/mol and a ΔH (MelBSt; apo MelBSt (main buffer), 15°C, listed as melibiose) of -6.193 kcal/mol. The “Entropy change (−TΔS)” value (MelBSt; apo MelBSt (main buffer), 20°C) was 2.849 ± 1.19 kcal/mol, the “Free energy change (ΔG)” value (MelBSt; apo MelBSt (main buffer), 20°C) was -2.71 ± 0.0621 kcal/mol and the Kd (MelBSt; apo MelBSt (main buffer), 20°C) was 9590 ± 1010 µM. The ΔH (MelBSt; apo MelBSt (main buffer), 20°C) was -5.559 ± 1.25 kcal/mol, the “Entropy change (−TΔS)” value (MelBSt; apo MelBSt (main buffer), 25°C) was 2 ± 1.6 kcal/mol and the “Free energy change (ΔG)” value (MelBSt; apo MelBSt (main buffer), 25°C) was -2.698 ± 0.139 kcal/mol. For the same compound, the Kd (MelBSt; apo MelBSt (main buffer), 25°C) was 10800 ± 2490 µM, the ΔH (MelBSt; apo MelBSt (main buffer), 25°C) was -4.694 ± 1.47 kcal/mol and the “Entropy change (−TΔS)” value (MelBSt; apo MelBSt (main buffer), 30°C) was 1.34 ± 1.35 kcal/mol. For the same compound, the “Free energy change (ΔG)” value (MelBSt; apo MelBSt (main buffer), 30°C) was -2.584 ± 0.0526 kcal/mol, the Kd (MelBSt; apo MelBSt (main buffer), 30°C) was 13800 ± 1180 µM and the ΔH (MelBSt; apo MelBSt (main buffer), 30°C) was -3.92 ± 1.3 kcal/mol. For the same compound, the ΔH (MelBSt; apo MelBSt (main buffer), 30°C, listed as melibiose) was -3.92 kcal/mol, the ΔΔH (MelBSt; apo MelBSt) was ~2.39 kcal/mol and the Kd (MelBSt; [6]) was 9000 to 13000 µM. The “binding free energy ΔG” value (MelBSt; [6]) was -2.694 to -2.584 kcal/mol, the “−ΔSConf” value (MelBSt; [7]) was 59.86 J/mol·K and the “−ΔSMix” value (MelBSt; [7]) was 33.00 J/mol·K. For the same compound, the “−ΔSSolv” value (MelBSt; [7]) was −108.78 J/mol·K, the “−ΔSSum at °25 C” value (MelBSt; [7]) was −15.92 J/mol·K and the “−ΔSConf” value (MelBSt; binding to apo MelBSt) was −169.20 J/mol·K. The “−ΔSMix” value (MelBSt; binding to apo MelBSt) was 33.00 J/mol·K, the “−ΔSSolv” value (MelBSt; binding to apo MelBSt) was 164.61 J/mol·K and the “−ΔSSum at °25 C” value (MelBSt; binding to apo MelBSt) was 28.41 J/mol·K. It also gave a ΔCp (MelBSt; binding to apo MelBSt, slope of ΔH versus temperature 15-30°C) of 643.01 ± 26.92 J/mol·K.
For `[Na+]` [Na^+], the 10% unfolding (WT MelBSt) was 49.07 ± 0.28 °C, the “50% unfolding (Tm)” value (WT MelBSt) was 54.83 ± 0.03 °C and the 90% unfolding (WT MelBSt) was 60.06 ± 0.29 °C. The “denaturation completed faster than in the absence of salt” value (WT MelBSt) was 4–5 °C, the ΔTm (WT MelBSt) was 1.54 (<0.05) °C and the 10% unfolding (D55C MelBSt mutant) was 46.35 ± 0.25 °C. For the same compound, the “50% unfolding (Tm)” value (D55C MelBSt mutant) was 56.75 ± 0.25 °C, the 90% unfolding (D55C MelBSt mutant) was 66.51 ± 0.31 °C and the “Entropy change (−TΔS)” value (MelBSt; [8]) was -3.009 ± 0.0621 kcal/mol. For the same compound, the “Free energy change (ΔG)” value (MelBSt; [8]) was -5.566 ± 0.0478 kcal/mol, the Kd (MelBSt; [8]) was 60 ± 10 µM and the ΔH (MelBSt; [8]) was -2.557 ± 0.014 kcal/mol. The “Entropy change (−TΔS)” value (MelBSt; [9]) was -1.94 ± 0.0072 kcal/mol, the “Free energy change (ΔG)” value (MelBSt; [9]) was -5.554 ± 0.0406 kcal/mol and the Kd (MelBSt; [9]) was 70 ± 10 µM. For the same compound, the ΔH (MelBSt; [9]) was -3.619 ± 0.0359 kcal/mol, the “Entropy change (−TΔS)” value (MelBSt; [10]) was -0.913 ± 0.0072 kcal/mol and the “Free energy change (ΔG)” value (MelBSt; [10]) was -5.39 ± 0.196 kcal/mol. The Kd (MelBSt; [10]) was 120 ± 40 µM, the ΔH (MelBSt; [10]) was -4.479 ± 0.191 kcal/mol and the “Free energy change (ΔG)” value (MelBSt; [11]) was -5.485 ± 0.177 kcal/mol. For the same compound, the Kd (MelBSt; [11]) was 120 ± 30 µM, the ΔH (MelBSt; [11]) was -5.299 ± 0.124 kcal/mol and the “difference in apo MelBSt binding affinities between Na^+ and melibiose” value (MelBSt; apo MelBSt) was “at least 20 fold”. The “Entropy change (−TΔS)” value (MelBSt; apo MelBSt (main buffer), 15°C) was 4.197 ± 0.311 kcal/mol, the “Free energy change (ΔG)” value (MelBSt; apo MelBSt (main buffer), 15°C) was -4.345 ± 0.0932 kcal/mol and the Kd (MelBSt; apo MelBSt (main buffer), 15°C) was 510 ± 80 µM. For the same compound, the ΔH (MelBSt; apo MelBSt (main buffer), 15°C) was -8.544 kcal/mol and -8.544 ± 0.215 kcal/mol, the “Entropy change (−TΔS)” value (MelBSt; apo MelBSt (main buffer), 20°C) was 2.404 ± 0.0048 kcal/mol and the “Free energy change (ΔG)” value (MelBSt; apo MelBSt (main buffer), 20°C) was -4.333 ± 0.117 kcal/mol. For the same compound, the Kd (MelBSt; apo MelBSt (main buffer), 20°C) was 600 ± 100 µM, the ΔH (MelBSt; apo MelBSt (main buffer), 20°C) was -6.74 ± 0.103 kcal/mol and the “Entropy change (−TΔS)” value (MelBSt; apo MelBSt (main buffer), 25°C) was 0.872 ± 0.0741 kcal/mol. For the same compound, the “Free energy change (ΔG)” value (MelBSt; apo MelBSt (main buffer), 25°C) was -4.412 ± 0.1 kcal/mol, the Kd (MelBSt; apo MelBSt (main buffer), 25°C) was 590 ± 120 µM and the ΔH (MelBSt; apo MelBSt (main buffer), 25°C) was -5.284 ± 0.191 kcal/mol. For the same compound, the “Entropy change (−TΔS)” value (MelBSt; apo MelBSt (main buffer), 30°C) was -0.473 ± 0.387 kcal/mol, the “Free energy change (ΔG)” value (MelBSt; apo MelBSt (main buffer), 30°C) was -4.302 ± 0.0526 kcal/mol and the Kd (MelBSt; apo MelBSt (main buffer), 30°C) was 790 ± 70 µM. The ΔH (MelBSt; apo MelBSt (main buffer), 30°C) was -3.829 kcal/mol and -3.829 ± 0.335 kcal/mol, the ΔΔH (MelBSt; apo MelBSt) was ~4.78 kcal/mol and the “−ΔSConf” value (MelBSt; [12]) was 148.74 J/mol·K. The “−ΔSMix” value (MelBSt; [12]) was 33.00 J/mol·K, the “−ΔSSolv” value (MelBSt; [12]) was −194.56 J/mol·K and the “−ΔSSum at °25 C” value (MelBSt; [12]) was −12.82 J/mol·K. For the same compound, the “−ΔSConf” value (MelBSt; binding to apo MelBSt) was −354.89 J/mol·K, the “−ΔSMix” value (MelBSt; binding to apo MelBSt) was 33.00 J/mol·K and the “−ΔSSolv” value (MelBSt; binding to apo MelBSt) was 334.13 J/mol·K. The “−ΔSSum at °25 C” value (MelBSt; binding to apo MelBSt) was 12.24 J/mol·K.
